From ChEMBL document CHEMBL2331166, “Antiproliferative withanolides from Datura wrightii” (J Nat Prod, 2013)
The source made the active and inactive calls. The calls are words filed in the database; no cut-off is given here.

Assays:
[1] = test system: MRC5; experiment: Cytotoxicity against human MRC5 cells after 72 hrs by MTS assay; assay type: cell-based; settings: MRC5, 72 h
[2] = Cytotoxicity against human MDA1986 cells after 72 hrs by MTS assay; assay type: functional, cell-based; settings: MDA1986, 72 h
Summary of the method: (§1)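 Monolayer cultures kept at 37 °C, 5% CO2, humidified, grown to 75–90% confluence; U87 and U251 maintained in DMEM with 10% FBS. Seeded at 2,500 cells/well and left about 6 h, then drug-containing medium added at various concentrations for 72 h. Viable cells read by MTS colorimetry at 490 nm. Triplicate, two separate occasions; IC50 from best-fit sigmoidal dose–response curves.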

[3] = test system: U-251; experiment: Cytotoxicity against human U251 cells after 72 hrs by MTS assay; assay type: functional, cell-based; settings: U-251, 72 h; summary of the method: as §1
[4] = test system: U-251; experiment: Increase in HSP32 expression in human U251 cells incubated for 24 hrs in presence of N-acetylcysteine by Western blotting method; assay type: functional, cell-based
[5] = Cytotoxicity against human U87 cells after 72 hrs by MTS assay; assay type: functional, cell-based, U-87MG ATCC; settings: U-87 MG; summary of the method: as §1
[6] = test system: MRC5; experiment: Selectivity index, ratio of IC50 for human MRC5 cells to IC50 for human U87 cells; assay type: functional
Summary of the method: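 MTS viability assay. MRC-5 fibroblasts and U87 glioblastoma cells were seeded at 2,500 cells/well and left about 6 h. Drug-containing media at a range of concentrations was then added, with 72 h further incubation at 37 °C in 5% CO2. Absorbance was read at 490 nm, in triplicate on two occasions. IC50s came from sigmoidal dose-response fits, and the index is the MRC-5/U87 IC50 ratio.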

[7] = test system: U-251; experiment: Increase in HSP32 expression in human U251 cells incubated for 24 hrs by Western blotting method; assay type: functional, cell-based
Summary of the method: (§2)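 U251 glioblastoma cells plated to stay subconfluent at harvest, grown overnight, then exposed to 0, 0.1, 0.5, 1 and 5 μM of each withanolide for 24 h. Lysates quantified, run on SDS-PAGE, transferred to nitrocellulose and immunoblotted for total HSP32 and HSP70. β-actin served as the loading control.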

[8] = test system: U-251; experiment: Increase in HSP70 expression in human U251 cells at 5 uM incubated for 24 hrs by Western blotting method; assay type: functional, cell-based; summary of the method: as §2
[9] = test system: U-251; experiment: Increase in HSP70 expression in human U251 cells at 5 uM incubated for 24 hrs in presence of N-acetylcysteine by Western blotting method; assay type: functional, cell-based

Row | Compound | IC50 [1] | IC50 [2] | IC50 [3] | Activity [4] | IC50 [5] | Ratio IC50 [6] | Activity [7] | Activity [8] | Activity [9]
1 | C=C1C(=O)O[C@@H]2C[C@@]1(C)OC[C@H]2[C@H]1CC[C@H]2[C@@H]3C[C@@H](O)[C@@]45C[C@H]4CC(=O)[C@]5(C)[C@H]3CC[C@]12C [WITHAWRIGHTOLIDE] | 5.6 µM | 3100 nM | 3600 nM | inactive | 1500 nM | 3.8 | Dose-dependent effect | – | –
2 | C=C1C(=O)O[C@@H]2C[C@]1(C)OC[C@H]2[C@H]1CC[C@H]2[C@@H]3C[C@@H](O)[C@@]4(O)CC=CC(=O)[C@]4(C)[C@H]3CC[C@]12C [WITHAMETELIN O] | 4.6 µM | 3000 nM | 2800 nM | inactive | 1100 nM | 4.1 | Dose-dependent effect | – | –
3 | C=C1C(=O)O[C@@H]2C[C@]1(C)OC[C@H]2[C@H]1CC[C@H]2[C@@H]3CC=C4CC=CC(=O)[C@]4(C)[C@H]3CC[C@]12C [WITHAMETELIN] | 5.1 µM | 2700 nM | 2200 nM | inactive | 1000 nM | 5.1 | Dose-dependent effect | Active | inactive
4 | CC1=C(CO)C(=O)O[C@@H]([C@@H](C)[C@H]2CC[C@H]3[C@@H]4C[C@H]5O[C@]56[C@@H](O)C=CC(=O)[C@]6(C)[C@H]4CC[C@]23C)C1 [WITHAFERIN A] | 0.2 µM | 800 nM | 690 nM | – | 1100 nM | 0.19 | – | – | –
5 | C=C1C(=O)O[C@@H]2C[C@]1(C)OC[C@H]2[C@H]1CC[C@H]2[C@@H]3C[C@H]4O[C@]45CC=CC(=O)[C@]5(C)[C@H]3CC[C@]12C [WITHAMETELIN F] | 3.3 µM | 1500 nM | 1400 nM | inactive | 560 nM | 6 | Dose-dependent effect | Active | inactive
6 | C=C1C(=O)O[C@@H]2C[C@]1(C)OC[C@H]2[C@H]1CC[C@H]2[C@@H]3CC=C4CC=CC(=O)[C@]4(C)[C@H]3C[C@@H](O)[C@]12C [WITHAMETELIN L] | 4.2 µM | 2300 nM | 1300 nM | inactive | 570 nM | 7.4 | Dose-dependent effect | Active | inactive
